Results: article PMC10558795 (Redox Biology, 2023)

How the values were obtained:
[1] = system: human NRF2 target genes in KYSE70 cells; assay: RNAseq of KYSE70 cells; assay type: cell-based; conditions: PYR 10 μM for 72 h, MIT 20 nM for 72 h
In short: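 Total RNA from treated and control cells made into Illumina libraries and sequenced (150 bp). Reads aligned to hg38 with RefSeq annotation and counted per gene; DEGs called by fold-change cut-off and corrected p-values. Gene set enrichment analysis performed; overall NRF2 target-gene mRNA level calculated on natural log scale.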

KYSE180 cells = assay: High-content cytotoxicity screen; assay type: cell-based, human; conditions: Homo sapiens, KYSE-180, 72 h, read-out: Cell proliferation (IC50, μM)
In short: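 Cells were seeded at 1200/well in 384-well plates and cultured overnight. Test compound was added at […] serial dilution from 10 µM, in triplicate, for 3 days. Controls were 0.1% DMSO (negative), 30 µM benzethonium chloride and 0.1% Triton X-100 added just before staining (positive). Cells were stained with 0.5 µg/ml Hoechst and 100 nM YOYO1, four 4× images per well. Normalized total-cell and dead-cell percentages were fitted for IC₅₀.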

DHFR = DHFR (Homo sapiens, UniProt P00374); assay: DHFR activity assay kit; assay type: biochemical; conditions: KYSE70 cells
Sequence of DHFR (P00374 whole entry): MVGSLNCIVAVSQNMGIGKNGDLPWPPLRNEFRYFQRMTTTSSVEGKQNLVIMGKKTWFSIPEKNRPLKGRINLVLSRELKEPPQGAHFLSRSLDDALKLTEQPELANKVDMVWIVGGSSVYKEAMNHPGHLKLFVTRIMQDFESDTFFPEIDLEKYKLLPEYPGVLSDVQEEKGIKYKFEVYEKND
In short: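 Kit-based DHFR enzymatic assay followed by the decrease in A340nm over time; methotrexate 1 μM as reference DHFR inhibitor.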

NRF2-ARE binding = NRF2-ARE binding (Homo sapiens, UniProt Q16236, W24C); assay: ELISA-based TransAM NRF2-ARE binding assay with KYSE70 nuclear extracts
Sequence of NRF2-ARE binding (Q16236 whole entry W24C): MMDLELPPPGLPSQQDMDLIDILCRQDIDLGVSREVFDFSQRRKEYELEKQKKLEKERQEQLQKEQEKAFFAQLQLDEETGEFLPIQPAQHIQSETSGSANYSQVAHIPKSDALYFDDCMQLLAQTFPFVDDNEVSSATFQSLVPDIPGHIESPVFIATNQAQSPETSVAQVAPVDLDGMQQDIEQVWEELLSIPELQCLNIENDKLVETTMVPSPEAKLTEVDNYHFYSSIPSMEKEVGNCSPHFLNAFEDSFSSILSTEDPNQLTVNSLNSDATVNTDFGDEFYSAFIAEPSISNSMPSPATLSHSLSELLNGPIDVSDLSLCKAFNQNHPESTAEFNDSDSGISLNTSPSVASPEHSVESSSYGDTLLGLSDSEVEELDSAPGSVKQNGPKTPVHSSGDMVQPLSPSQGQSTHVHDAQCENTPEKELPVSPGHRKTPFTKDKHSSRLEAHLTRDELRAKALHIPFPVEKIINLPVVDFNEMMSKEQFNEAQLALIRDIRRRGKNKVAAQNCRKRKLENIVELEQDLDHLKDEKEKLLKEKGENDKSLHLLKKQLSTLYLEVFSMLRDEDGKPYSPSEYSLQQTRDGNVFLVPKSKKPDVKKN
In short: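 TransAM ELISA: nuclear extract from untreated KYSE70 cells (20 μg/well) added to wells containing ARE oligonucleotide. Test compound, competitor or mutated competitor added, then 1 h incubation with mild agitation and washing. Anti-NRF2 antibody 1 h, then HRP-conjugated secondary antibody and substrate; A450nm read.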

[2] = system: NRF2 and NQO1 expression in NRF2^Mut-KYSE180 cells; assay: Western blotting of NRF2 and NQO1 expression in KYSE180 cells; assay type: cell-based, human
In short: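 NRF2-mutant KYSE180 cells (37 °C, 5% CO₂) treated with test compound; nuclear and cytosolic fractions prepared with a nuclear extraction kit. Proteins separated by SDS-PAGE onto nitrocellulose, primary antibody overnight at 4 °C, chemiluminescence on film. Bands quantified by densitometry, mean ± SD, Student's t-test.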

[3] = system: mouse NRF2 target genes in the esophageal epithelium; assay: RNAseq of esophageal epithelium of Sox2CreER; assay type: in vivo; conditions: PYR given after tamoxifen induction
In short: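 Sox2CreER;LSL-Nrf2^E79Q/+ mice induced with tamoxifen (75 mg/kg/day i.p., 5 days), then dosed orally with test compound in N-methyl-2-pyrrolidone:PEG300 (1:9). Part of forestomach resected at Week 1; esophageal epithelium harvested at sacrifice, Week 3. Total RNA sequenced; data normalized; overall NRF2 target-gene expression calculated at natural log scale.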

NRF2 (NRF2^Mut-KYSE180) = NRF2 (NRF2^Mut-KYSE180) (Homo sapiens, UniProt Q16236, D77V); assay: CHX chase analysis of NRF2 half-life in KYSE180 cells; assay type: cell-based; conditions: PYR 10 μM, MIT 20 nM
Sequence of NRF2 (NRF2^Mut-KYSE180) (Q16236 whole entry D77V): as the sequence (Q16236 whole entry W24C) above, with C24W, D77V counted along it
In short: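 Cells were grown in RPMI1640 GlutaMAX with 10% FBS and 1% penicillin/streptomycin at 37 °C, 5% CO₂. They were pre-incubated 4 h with test compound, then given 200 μg/ml cycloheximide to block protein synthesis. Cells were harvested at set time points after cycloheximide. Total lysates were run on SDS-PAGE and blotted for NRF2 and GAPDH, and band densities were used to calculate NRF2 half-life.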

CCc1nc(N)nc(N)c1-c1ccc(Cl)cc1 [PYR, Pyrimethamine]
Overall mRNA expression level of human NRF2 target genes [1]: significantly reduced
IC50 (KYSE180 cells): > 10 µM
Concentration from which DHFR activity is significantly inhibited (DHFR): ≥ 5 µM
NRF2-ARE binding activity (NRF2-ARE binding): did not observe any changes
Expression of nuclear NRF2 and cytoplasmic NQO1 [2]: inhibited the expression of nuclear NRF2 and cytoplasmic NQO1 in a dose- and time-dependent manner
Overall mRNA expression level of mouse NRF2 target genes in the esophageal epithelium [3]: significantly inhibited the overall mRNA expression level
Effect on NRF2 half-life (NRF2 (NRF2^Mut-KYSE180)): shortened NRF2 half-life
